Shown are actives, neighbours in structure and some others; about 4.1% of the full set was active somewhere.
FLuc inh counter: counter-screen for luciferase assay inhibitors: firefly luciferase inhibition. P08659. inhibition, % at 10 µM. AID 1006. ATPLite firefly luciferase biochemical luminescence, 10 min. actives 1.5% (n = 200,000);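 active = inhibition above about 50% when tested at 10 µM, limit read from the data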
Target sequence (P08659 whole entry, looked up): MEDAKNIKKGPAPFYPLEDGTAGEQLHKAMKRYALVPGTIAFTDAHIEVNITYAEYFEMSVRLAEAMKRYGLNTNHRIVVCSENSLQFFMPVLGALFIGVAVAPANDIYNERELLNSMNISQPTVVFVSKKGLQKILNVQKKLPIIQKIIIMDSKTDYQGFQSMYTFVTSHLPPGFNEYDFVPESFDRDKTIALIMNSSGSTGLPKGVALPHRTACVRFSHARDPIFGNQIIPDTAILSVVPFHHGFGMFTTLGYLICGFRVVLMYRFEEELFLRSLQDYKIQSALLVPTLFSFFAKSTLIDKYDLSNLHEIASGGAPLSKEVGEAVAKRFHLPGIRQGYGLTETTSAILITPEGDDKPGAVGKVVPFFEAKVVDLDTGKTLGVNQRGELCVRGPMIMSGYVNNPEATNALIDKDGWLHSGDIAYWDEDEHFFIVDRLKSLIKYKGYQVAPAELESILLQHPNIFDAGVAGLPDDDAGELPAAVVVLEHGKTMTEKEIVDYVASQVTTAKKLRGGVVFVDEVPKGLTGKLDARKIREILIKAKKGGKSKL
STAT1 act: STAT1 signaling activation. NIH 3T3 STAT1-luciferase reporter, IFN-gamma, luminescence; 100% = IFN-gamma alone, no compound. activation (% of control), % at 5.5 µM. actives 2.6% (n = 200,000);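 active = activation above the screen-wide mean activation plus 3 SD, cut at about 130% in these data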
FLuc stim CS: firefly luciferase counter-screen for stimulation assays | P08659 | ATPlite luciferase biochemical, luminescence, 10 min; 0 = ATP-free wells, 1 = DMSO control | AID 1027 | activation factor at 10 µM | 200,000 tested, under 10 active;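 active = luciferase activation factor, scaled between plate controls, of at least 2 with compound at 10 µM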
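test system = cell-free luciferase reagent | medium = PBS as buffer for the ATP substrate | dosing = test compounds dosed from 2 mM stocks in 100% DMSO | incubation = 10 min at ambient temperature | detection = luminescence measurement of luciferase light output | benchmarks = low control with PBS replacing ATP, high control enzyme plus ATP without compound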
NF-kB expr up: NF-kB expression increase, human neuronal cells; actives 1.6% (n = 190,000); NF-kB reporter expression; active compounds read high; fold change at 12.5 µM; in the data active = fold change above about 3.3
APP 5'UTR act: APP 5'UTR luciferase reporter activation; SH-SY5Y APP 5'UTR luciferase reporter, luminescence; zero percent = DMSO vehicle wells; activation, % at 2 µM; actives 1% (n = 190,000); AID 1276;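 active = activation above a set limit, based on mean plus 3 SD of controls, cut at about 140% in these data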
Each line names hits and unclear results; the compound was inactive in the other large screens.

N/C(=N\OC(=O)c1ccc(Br)o1)c1cccnc1	STAT1 act 130.7
Cc1cc(C)c2cccc(N)c2n1	none
COc1ccc(C(=O)/C=C\c2ccc(NC(=O)c3cccs3)cc2)cc1	none
COc1nc(-c2ccccc2)ccc1-c1noc(-c2ccccc2)n1	none
Cc1nc2cc(C(=O)O)ccc2s1	STAT1 act 143
CCc1nc(Sc2nnnn2-c2ccccc2)c2c3c(sc2n1)CCCC3	NF-kB expr up 8
Cc1ccc(NC(=O)CC2Oc3ccccc3NC2=O)c(C)c1 (stereo not drawn)	none
COc1ccc(CCNC2CCN(C)CC2)cc1OC	none
CN=CC1=C(O)C(C(=O)OC)C(C)(C)CC1=O (stereo not drawn)	none
CCOc1ccc(NC(=O)Nc2cccc(C(=O)O)c2)cc1	FLuc inh counter 92
O=C(c1cnsn1)N1CCC(CO)(Cc2cccc(F)c2)CC1	STAT1 act 133 (no result: NF-kB expr up)
O=C(Nc1ccc(F)cc1)C1CCN(S(=O)(=O)c2cccs2)CC1	none
Oc1ccc(Cl)cc1CNc1ccc(Br)cn1	NF-kB expr up 4.88
Cc1c(C(=O)Nc2ccccc2)csc1-c1ccccc1	FLuc inh counter 82.4, STAT1 act 137.2, NF-kB expr up 5.17, APP 5'UTR act 189.3
Cc1ccc2oc(-c3ccc(C)c(NC(=O)Cc4cccs4)c3)nc2c1	none
COc1cc2c(cc1OC)C(=O)CC(C)S2 (stereo not drawn)	none
Cc1cc(N/N=C/c2cccc(Br)c2)nc2ccccc12	NF-kB expr up 4.2
CCCc1cc(C(=O)Nc2ccccc2SC)no1	none
Cc1cc(OCC(=O)NCCCN(C)C)cc(C)c1Br	none
CCN(CC)Cc1c(O)ccc2c(=O)c(-c3ccc4c(c3)OCCO4)coc12	none
Cc1ccc2c(c1)C(c1ccncc1)=NNC(c1ccccc1)=N2	none
CCCCN(C)C(=O)c1oc2ccc(S(=O)(=O)N3CCCCCC3)cc2c1C	none
O=C(O)c1cc(N/N=C/c2ccc(OCc3ccccc3)cc2)ccc1Cl	STAT1 act 134
CCN(CC)C(=O)C12CC3CC(CC(Br)(C3)C1)C2	none
COCCNC(=O)/C(C#N)=C/c1cc(C)n(-c2ccc(C)cc2)c1C	FLuc inh counter 72.4, STAT1 act 145.3, NF-kB expr up 6.19, APP 5'UTR act 153.7
CCOC(=O)c1c(-c2ccccc2)nc2cc(C)ccn12	STAT1 act 133
Cc1nn(-c2ccccc2)c(Cl)c1/C=N/NC(=O)OC(C)(C)C	STAT1 act 139
COc1ccc(OCCSc2nnnn2C2CCCCC2)cc1	none
NC(=O)c1cc2ccc(O)cc2oc1=Nc1ccccc1	STAT1 act 130.5
Cc1c(NC(=O)Cn2cnc3c(=O)n(C)c(=O)n(C)c32)cccc1-c1nc2ccccc2o1	none (no result: FLuc inh counter, FLuc stim CS, NF-kB expr up)
Cc1cccc(-n2ncc3c(N4CCCC4)ncnc32)c1	FLuc inh counter 87.2, NF-kB expr up 4.84, APP 5'UTR act 137.7
Cc1ccc(CSc2nnc(SCC(=O)N/N=C/C=C/c3ccccc3[N+](=O)[O-])s2)cc1	FLuc inh counter 59
CCn1ccc(C(=O)Nc2ccccc2Cl)n1	STAT1 act 138.4, NF-kB expr up 4.14, APP 5'UTR act 162.0
CC(=O)Nc1ccc(S(=O)(=O)NCCc2ccccn2)cc1	none
COc1cccc(NC(=O)C(=O)N2CCOCC2)c1	STAT1 act 135.8 (no result: APP 5'UTR act)
CCOc1ccccc1C1C2=C(COC2=O)Nc2cc3c(cc21)OCO3 (stereo not drawn)	NF-kB expr up 3.34
O=C1C(c2ccnc3ccccc23)=C(O)c2ccccc21	FLuc inh counter 90.5, APP 5'UTR act 182.8
Cc1ccc(NC(=O)c2ccc([N+](=O)[O-])cc2Cl)nc1	STAT1 act 136
CN(C)c1ccc(N=Nc2ccccc2C(=O)OCC(=O)N2CCCCCC2)cc1	FLuc inh counter 72
C[C@@H]1CN(c2c(F)c(N)c3c(=O)c(C(=O)O)cn(C4CC4)c3c2F)C[C@H](C)N1	none (no result: STAT1 act, NF-kB expr up, APP 5'UTR act)
CCC(C)c1ccc(NC(=O)c2cccnc2)cc1 (stereo not drawn)	STAT1 act 133.0, NF-kB expr up 3.91
O=C(Nc1ccc(N2CCCCC2)cc1)c1cncc(Br)c1	STAT1 act 134, NF-kB expr up 4
O=C(CSc1nc2ccccc2c(=O)n1NC(=O)c1ccccc1)c1ccc(Cl)cc1	APP 5'UTR act 158
CCC(C)(C(=O)NC1CCCCC1)N(C(=O)CC1NC(=O)NC1=O)c1c(C)n(C)n(-c2ccccc2)c1=O (stereo not drawn)	none
O=S(=O)(Cc1cc(-c2ccccc2)no1)c1ccccc1	STAT1 act 129.1
Clc1cccc(-c2nc(NCCCN3CCOCC3)c3ccccc3n2)c1	none (no result: NF-kB expr up)
Cc1ccc(N2CN=C(c3ccccc3)NC2=S)cc1	STAT1 act 130
COc1ccc(OC(C)C(=O)N2CCC(C)CC2)cc1 (stereo not drawn)	none
CC(=O)c1ccc(NC(=O)c2cccs2)cc1	none
C=CCSc1nn2c(=O)c3ccccc3nc2s1	STAT1 act 134
COc1ccc(CN(C)CC(=O)Nc2cc(OC)c([N+](=O)[O-])cc2C)c(OC)c1	none
CCc1nc2ccc(C(=O)O)cc2nc1CC	NF-kB expr up 6.1
Fc1ccc(Nc2nc3ccccc3s2)cc1	STAT1 act 146, NF-kB expr up 3.3
Cc1ccc(C(=O)NC(=S)NCC2CCCO2)cc1 (stereo not drawn)	STAT1 act 129
CC(C)Oc1ccccc1-c1nc(SCC(=O)O)n[nH]1	none
O=C(Nc1cccc(Br)c1)c1ccc(OC2CSC2)cc1	FLuc inh counter 58, APP 5'UTR act 149
COc1ccc(-c2cc(COc3ccccc3)on2)cc1	STAT1 act 140.1
Cc1ccc([N+](=O)[O-])cc1NC(=S)NC(=O)c1cccs1	none
COC(=O)c1c(-c2ccccc2)csc1N1C(=O)Nc2ccccc2N1O	FLuc inh counter 71
Cc1cc(N2CCCC2)ccc1/C=C1/C(=O)N(C)C(=S)N1C	none
CC(NC(=O)Cn1c(NCCO)nc2ccccc21)C1CC2CCC1C2 (stereo not drawn)	STAT1 act 133.5
CCOc1ccc(N/C=C/C(=O)c2ccc(OC)cc2)c([N+](=O)[O-])c1	none
CN=Cc1nc(-c2ccccc2)oc1O	none
O=C(Cc1ccccc1)Nc1ccc(N2CCCCC2)cc1	FLuc inh counter 73, STAT1 act 130, NF-kB expr up 4.9, APP 5'UTR act 185
O=C(Nc1ccc(Cl)cc1)N1CCc2ccccc2C1	STAT1 act 139.0
Cc1nn(Cc2ccc([N+](=O)[O-])cc2)c(=O)n1-c1cccc(Cl)c1	none
COc1cc(/C=N/NC(=S)Nc2cccc(C(=O)O)c2)ccc1O	none
O=[N+]([O-])c1ccc(/C=N/N/C(=N/c2ccccn2)c2ccccn2)cc1	STAT1 act 135
CC(=O)NNc1nc2ccccc2s1	none
O=C(CCN1CCN(c2ccccc2)CC1)N/N=C/c1ccccc1OC(F)F	none
COC(=O)c1sc(NC(=O)c2ccc(C)o2)nc1C	FLuc inh counter 52
Cc1ccccc1OCC(=O)Nc1cccc(C(=O)O)c1	FLuc inh counter 59, NF-kB expr up 9
O=C(Nc1nc(=O)c2ccccc2s1)c1ccccc1	FLuc inh counter 60, STAT1 act 138, NF-kB expr up 3.6

Screening results as filed in PubChem BioAssay.
